A short description of series [1]: Ratio of cytotoxicity to anti BVDV activity of the compound. Details: species or system Bos taurus. Conditions: cattle; for selectivity ratio: read-out: CC50/EC50.
Series [2] in a line: Anti BVDV activity in MDBK (Madin-darby bovine kidney) cells. Format: functional, Bos taurus. Put shortly:
(§1)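 MDBK cells in DMEM with 10% heat-inactivated horse serum, penicillin and streptomycin, seeded at 5 × 10^5 cells/ml and incubated overnight at 37 °C. Infected with about 100 focus forming units of BVDV (nose strain) in the presence of graded compound concentrations for 24 h. Monolayers washed with PBS, overlaid with medium containing bactoagar, incubated a further 24 h. Viral foci counted microscopically.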

Series [3] is filed under the species Bos taurus. Put plainly: Anti BVDV activity relative to ribavirin. Format: functional.
The nature of series [4]: Cytotoxicity in MDBK (Madin-darby bovine kidney) cells. Format: cell-based, Bos taurus. Conditions: cattle. The gist of the method:
(§2)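 Cell viability assay: MDBK cells at 2 × 10^4 per well, cultured with graded compound concentrations at 37 °C for 3 days. Viable cells measured colorimetrically with a water-soluble tetrazolium dye.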

Series [5] can be described thus: Anti-bovine viral diarrhoea virus activity relative to ribavirin. Format: functional, Bos taurus.
For series [6], the species on record is Bos taurus. Put plainly: Anti BVDV activity relative to ribavirin (Ribavirin EC50 0.61 and CC50 90.2). The format is functional.
The nature of series [7]: Anti BVDV activity in MDBK (Madin-darby bovine kidney) cells (Ribavirin EC50 0.61 and CC50 90.2). The format is functional, Bos taurus. Put shortly:
as §1

Series [8] is described as follows: Cytotoxicity in MDBK (Madin-darby bovine kidney) cells (Ribavirin EC50 0.61 and CC50 90.2). Format: cell-based, Bos taurus. Conditions: cattle. Put shortly: as §2
The nature of series [9]: Anti BVDV activity in MDBK (Madin-darby bovine kidney) cells (Ribavirin EC50 1.2 and CC50 >100). The format is functional, Bos taurus. The gist of the method:
as §1

Series [10] is filed under the species Bos taurus. The experiment in a line: Anti BVDV activity relative to ribavirin (EC50 1.2 and CC50 >100). The format is functional.
Series [11] is described as follows: Cytotoxicity in MDBK (Madin-darby bovine kidney) cells (Ribavirin EC50 1.2 and CC50 >100). Format: cell-based, Bos taurus. Conditions: cattle. The gist of the method:
as §2

Several values for one entry are separate records, joined by “and”; a condition that tells them apart may be missing. Identical values can stand only once. Some results are limits rather than exact numbers.

By EC50 is commonly meant the concentration needed to bring the measured effect to its halfway point. One may read the CC50 as the concentration that lowers cell viability or growth by half. A lower CC50 goes with greater toxicity to the cells.

As for `Nc1ncnc2c1ncn2[C@H]1C[C@H](OC2Sc3ccccc3S2)[C@@H](CO)O1`, the selectivity ratio in series [1] is 1.1. Besides, the EC50 in [2] was determined as 63.8 µM. This compound also showed an EC50rel in the series listed under Bos taurus [3] of 42.5. For the same compound, it took 68.4 µM to reach half-maximal cytotoxicity in series [4] (CC50).
For the compound `CSc1ccccc1SCO[C@H]1C[C@H](n2ccc(N)nc2=O)O[C@@H]1CO`, the EC50 in series [2] was above 100 µM. Further, the CC50 in series [4] is above 100 µM.
`CSc1ccccc1SCO[C@H]1C[C@H](n2cnc3c(N)ncnc32)O[C@@H]1CO` registered an EC50 in series [2] above 100 µM. This compound registered a CC50 in [4] above 100 µM.
Regarding `O=c1ccn([C@@H]2O[C@H](CO)C(O)[C@@H]2OC2Sc3ccccc3S2)c(=O)[nH]1` (stereo partly drawn), the selectivity ratio in series [1] was 1.19. This compound also showed an EC50 in series [2] of 56.7 µM. Further, the EC50rel in the series listed under Bos taurus [3] was determined as 84.6. In [4], this compound had a CC50 of 67.3 µM.
Turning to `Nc1ccn([C@H]2C[C@H](OC3Sc4ccccc4S3)[C@@H](CO)O2)c(=O)n1`, the selectivity ratio in series [1] was 1. This compound also gave an EC50 in series [2] of 69.1 µM. The EC50rel in the series filed under Bos taurus [3] was found to be 46.1. This compound also gave a CC50 in series [4] of 69.7 µM.
In the case of `NC(=O)c1ncn([C@@H]2O[C@H](CO)[C@@H](O)[C@H]2O)n1` [RIBAVIRIN], the CC50/EC50 in [1] was < 150 and > 67. Besides, the EC50 in series [2] is 1.5 µM and 0.67 µM. For the same compound, the EC50rel (in [5]; in the series filed under Bos taurus [3]) was 1 each time. Further, the CC50 in [4] was above 100 µM.
`COC(=O)Nc1ccn([C@@H]2O[C@H](CO)C(O)[C@@H]2OC2Sc3ccccc3S2)c(=O)n1` (stereo partly drawn) came in with an EC50rel in the series filed under Bos taurus [6] of 82.5. Also, the selectivity ratio in [1] stood at 1.19. For the same compound, the EC50 in series [7] stood at 50.3 µM. In addition, in series [8], it took 60.1 µM to reach half-maximal cytotoxicity (CC50).
With `Cc1cn([C@H]2C[C@H](OC3Sc4ccccc4S3)[C@@H](CO)O2)c(=O)[nH]c1=O`, in series [1], the selectivity ratio was 1.5. In series [2], this compound gave an EC50 of 46.8 µM. This compound also yielded an EC50rel in series [5] of 31.2. Also, the CC50 in series [4] turned out to be 72.4 µM.
On to `CSc1ccccc1SCO[C@H]1C[C@H](n2cc(C)c(=O)[nH]c2=O)O[C@@H]1CO`, for which, in series [1], the selectivity ratio was above 1.1. Also, a half-maximal effect in series [2] (EC50) was put at 89.6 µM. In the series listed under Bos taurus [3], this compound displayed an EC50rel of 59.7. The CC50 in series [4] is above 100 µM.
For the compound `Nc1ccn([C@@H]2O[C@H](CO)C(O)[C@@H]2OC2Sc3ccccc3S2)c(=O)n1` (stereo partly drawn), the selectivity ratio in [1] is 2.47. This compound also gave an EC50 in series [2] of 28.5 µM. Moreover, the EC50rel in the series listed under Bos taurus [3] came to 42.5. In [4], this compound yielded a CC50 of 70.4 µM.
In turn, `COC1Sc2ccccc2S1` registered an EC50 in [2] above 100 µM. In series [4], this compound returned a CC50 above 100 µM.
For the compound `OC[C@H]1O[C@@H](n2cnc3c(O)ncnc32)[C@@H](OC2Sc3ccccc3S2)C1O` (stereo partly drawn), the selectivity ratio in series [1] is 3.21. Besides, in series [9], the response was half-maximal at 18.4 µM (EC50). In the series filed under Bos taurus [10], this compound yielded an EC50rel of 15.3. Further, in series [11], the CC50 amounted to 59.2 µM.
Consider `O=c1ccn([C@@H]2O[C@H](CO)C(OC3Sc4ccccc4S3)[C@@H]2O)c(=O)[nH]1` (stereo partly drawn), for which, in series [1], the selectivity ratio amounted to 1.46. The compound also gave an EC50 in series [2] of 50.6 µM. This compound displayed an EC50rel in the series listed under Bos taurus [3] of 75.5. This compound displayed a CC50 in [4] of 73.9 µM.
With `Nc1nc(O)c2ncn([C@@H]3O[C@H](CO)C(O)[C@@H]3OC3Sc4ccccc4S3)c2n1` (stereo partly drawn), the selectivity ratio in series [1] amounted to 5.09. This compound came in with an EC50 in series [2] of 14.4 µM. This compound showed an EC50rel in the series filed under Bos taurus [3] of 21.5. Also, in [4], the midpoint of cytotoxicity, the CC50, lay at 73.2 µM.
In the case of `Nc1nc(O)c2ncn([C@H]3C[C@H](OC4Sc5ccccc5S4)[C@@H](CO)O3)c2n1`, in series [1], the selectivity ratio was above 1.3. Besides, the EC50 in series [2] turned out to be 79.4 µM. This compound displayed an EC50rel in the series listed under Bos taurus [3] of 52.9. This compound displayed a CC50 in [4] above 100 µM.
The matching figures for `Cc1cn([C@H]2C[C@H](OC3Sc4ccccc4S3)[C@@H](C)O2)c(=O)[nH]c1=O`: 0.93, 86.7 µM, 57.8 and 81.3 µM.
As to `Nc1ncnc2c1ncn2[C@@H]1O[C@H](CO)C(O)[C@@H]1OC1Sc2ccccc2S1` (stereo partly drawn), in [1], the selectivity ratio was determined as 1.89. In [2], this compound registered an EC50 of 39.2 µM. The same compound yielded an EC50rel in the series filed under Bos taurus [3] of 58.5. This compound came in with a CC50 in series [4] of 74.3 µM.
`CSc1ccccc1SCO[C@H]1C[C@H](n2cnc3c(O)nc(N)nc32)O[C@@H]1CO`: the EC50 in [2] was above 100 µM. The CC50 in series [4] is above 100 µM.
Consider `O=c1ccn([C@@H]2O[C@H](CO)C(OC3Sc4ccccc4S3)[C@@H]2OC2Sc3ccccc3S2)c(=O)[nH]1` (stereo partly drawn), for which the EC50 in series [2] is below 48 µM. In the series filed under Bos taurus [3], this compound gave an EC50rel below 71.7. This compound also showed a CC50 in series [4] of 48 µM.

The record behind these values is ChEMBL document CHEMBL1138786, “Synthesis of benzodithiol-2-yl-substituted nucleoside derivatives as lead compounds having anti-bovine viral diarrhea virus activity” (J Med Chem, 2004).
